Data reported in ChEMBL document CHEMBL1146024, “Synthesis and structure-activity relationships of truncated bisubstrate inhibitors of aminoglycoside 6'-N-acetyltransferases” (J Med Chem, 2006).
Active and inactive are the calls of the source. The calls are words filed in the database; no cut-off is given here.

System: Enterococcus faecium
Experiment: Inhibition of Enterococcus faecium C238 growth in presence of kanamycin A
Assay type: functional, organism-based
Procedure, shortened: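 Two-dimensional checkerboard MIC assay per NCCLS, in duplicate, in brain heart infusion medium. Test compound in 2-fold dilutions from 8 to 512 µg/mL against kanamycin A at 100-600 µg/mL. Grown at 37 °C for 16 h; growth read at OD625, averaged, normalized to sterility controls and expressed as percent of positive growth controls.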

Row | SMILES | Activity
1 | CC(=O)CC(=O)OCC(C)(C)[C@@H](O)C(=O)NCCC(=O)NCCSCC(=O)NC[C@H]1O[C@H](O[C@H]2[C@H](O)[C@@H](O)[C@H](N)C[C@@H]2N)[C@H](N)[C@@H](O)[C@@H]1O | Active
2 | CC(C)(COC(=O)CC(=O)O)[C@@H](O)C(=O)NCCC(=O)NCCSCC(=O)NC[C@H]1O[C@H](O[C@H]2[C@H](O)[C@@H](O)[C@H](N)C[C@@H]2N)[C@H](N)[C@@H](O)[C@@H]1O | inactive
